# Data from ChEMBL document CHEMBL1122917, “Vinblastin-23-oyl amino acid derivatives: chemistry, physicochemical data, toxicity, and antitumor activities against P388 and L1210 leukemias” (J Med Chem, 1985).
# Tests used:
# Type in all cases: functional
# Mus musculus [1] = test: Number of survivors on 30th day at dose 10 mg/kg/day in 10 mice implanted with P388 leukemia cell line
# Mus musculus [2] = test: Number of survivors on 60th day at dose 14 mg/kg/day in 10 mice implanted with P388 leukemia cell line
# Mus musculus [3] = test: Percent increase in life span at dose 5 mg/kg/day in 10 mice implanted with P388 leukemia cell line
# In short: (§1)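 Female DBA2 mice inoculated iv on day 0 with 10^4 P388 cells; single iv treatment on day 1 with drug as sulfate salt in physiological saline. Survival followed; %ILS from all deaths and survivors as (T/C × 100) − 100, maximal MST 30 days; survivors counted on days 30 and 60. Most experiments confirmed three times.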
# Mus musculus [4] = test: Number of survivors on 30th day at dose 14 mg/kg/day in 10 mice implanted with P388 leukemia cell line
# Mus musculus [5] = test: Number of survivors on 60th day at dose 15 mg/kg/day in 10 mice implanted with P388 leukemia cell line
# Mus musculus [6] = test: Percent increase in life span at dose 14 mg/kg/day in 10 mice implanted with P388 leukemia cell line; in short: as §1
# Mus musculus [7] = test: Number of survivors on 60th day at dose 17.5 mg/kg/day in 9 mice implanted with P388 leukemia cell line
# Mus musculus [8] = test: Percent increase in life span of DBA2 mice after inoculation with L1210 leukemia intravenously at a dose of 15 mg/kg per day; conditions: route intravenous
# Mus musculus [9] = test: Number of survivors on 60th day at dose 4 mg/kg/day in 10 mice implanted with P388 leukemia cell line
# Mus musculus [10] = test: Number of survivors on 60th day at dose 5 mg/kg/day in 10 mice implanted with P388 leukemia cell line
# Mus musculus [11] = test: Percent increase in life span at dose 10 mg/kg/day in 10 mice implanted with P388 leukemia cell line; in short: as §1
# Mus musculus [12] = test: Number of survivors on 30th day at dose 4 mg/kg/day in 10 mice implanted with P388 leukemia cell line
# Mus musculus [13] = test: Percent increase in life span at dose 7 mg/kg/day in 10 mice implanted with P388 leukemia cell line; in short: as §1
# Mus musculus [14] = test: Percent increase in life span at dose 12.5 mg/kg/day in 10 mice implanted with P388 leukemia cell line; in short: as §1
# Mus musculus [15] = test: Number of survivors on 30th day at dose 17.5 mg/kg/day in 9 mice implanted with P388 leukemia cell line
# Mus musculus [16] = test: Number of survivors on 60th day at dose 10 mg/kg/day in 10 mice implanted with P388 leukemia cell line
# Mus musculus [17] = test: Percent increase in life span at dose 4 mg/kg/day in 10 mice implanted with P388 leukemia cell line; conditions: Mus musculus, P388; in short: as §1
# Mus musculus [18] = test: Percent increase in life span at dose 17.5 mg/kg/day in 10 mice implanted with P388 leukemia cell line
# Mus musculus [19] = test: Number of survivors of DBA2 mice on 30th day after inoculation with L1210 leukemia cell line intravenously at a dose of 15 mg/kg/day; 0/10; conditions: route intravenous
# Mus musculus [20] = test: Number of survivors on 30th day at dose 15 mg/kg/day in 10 mice implanted with P388 leukemia cell line
# Mus musculus [21] = test: Number of survivors on 30th day at dose 5 mg/kg/day in 10 mice implanted with P388 leukemia cell line
# Mus musculus [22] = test: Number of survivors on 30th day at dose 12.5 mg/kg/day in 10 mice implanted with P388 leukemia cell line
# Mus musculus [23] = test: Number of survivors on 30th day at dose 7 mg/kg/day in 10 mice implanted with P388 leukemia cell line
# Mus musculus [24] = test: Number of survivors on 60th day at dose 7 mg/kg/day in 10 mice implanted with P388 leukemia cell line; in short: as §1
# Mus musculus [25] = test: Number of survivors of DBA2 mice on 60th day after inoculation with L1210 leukemia cell line intravenously at a dose of 15 mg/kg/day; 0/10; conditions: route intravenous
# Mus musculus [26] = test: Number of survivors on 60th day at dose 12.5 mg/kg/day in 10 mice implanted with P388 leukemia cell line
# Mus musculus [27] = test: Number of survivors on 30th day at dose 40 mg/kg/day in 10 mice implanted with P388 leukemia cell line; 1/10
# Mus musculus [28] = test: Number of survivors on 60th day at dose 20 mg/kg/day in 10 mice implanted with P388 leukemia cell line; 0/10
# Mus musculus [29] = test: Number of survivors on 60th day at dose 60 mg/kg/day in 10 mice implanted with P388 leukemia cell line; 2/10
# Mus musculus [30] = test: Percent increase in life span at dose 60 mg/kg/day in 10 mice implanted with P388 leukemia cell line; in short: as §1
# Mus musculus [31] = test: Percent increase in life span at dose 40 mg/kg/day in 10 mice implanted with P388 leukemia cell line; in short: as §1
# Mus musculus [32] = test: Number of survivors on 30th day at dose 60 mg/kg/day in 10 mice implanted with P388 leukemia cell line; 3/10
# Mus musculus [33] = test: Number of survivors on 30th day at dose 70 mg/kg/day in 10 mice implanted with P388 leukemia cell line; 0/10
# Mus musculus [34] = test: Number of survivors on 30th day at dose 50 mg/kg/day in 10 mice implanted with P388 leukemia cell line; 1/10
# Mus musculus [35] = test: Percent increase in life span at dose 20 mg/kg/day in 10 mice implanted with P388 leukemia cell line; in short: as §1
# Mus musculus [36] = test: Percent increase in life span at dose 70 mg/kg/day in 10 mice implanted with P388 leukemia cell line; in short: as §1
# Mus musculus [37] = test: Number of survivors on 60th day at dose 40 mg/kg/day in 10 mice implanted with P388 leukemia cell line; 1/10
# Mus musculus [38] = test: Number of survivors on 30th day at dose 20 mg/kg/day in 10 mice implanted with P388 leukemia cell line; 0/10
# Mus musculus [39] = test: Number of survivors on 60th day at dose 70 mg/kg/day in 10 mice implanted with P388 leukemia cell line; in short: as §1
# Mus musculus [40] = test: Number of survivors on 60th day at dose 50 mg/kg/day in 10 mice implanted with P388 leukemia cell line; 0/10
# Mus musculus [41] = test: Percent increase in life span at dose 50 mg/kg/day in 10 mice implanted with P388 leukemia cell line; in short: as §1
# Mus musculus [42] = test: Percent increase in life span at dose 8 mg/kg/day in 10 mice implanted with P388 leukemia cell line; in short: as §1
# Mus musculus [43] = test: Percent increase in life span of DBA2 mice after inoculation with L1210 leukemia intravenously at a dose of 9 mg/lg per day
# Mus musculus [44] = test: Number of survivors on 30th day at dose 8 mg/kg/day in 10 mice implanted with P388 leukemia cell line
# Mus musculus [45] = test: Number of survivors on 30th day at dose 11 mg/kg/day in 10 mice implanted with P388 leukemia cell line
# Mus musculus [46] = test: Number of survivors on 60th day at dose 6 mg/kg/day in 10 mice implanted with P388 leukemia cell line
# Mus musculus [47] = test: Number of survivors on 60th day at dose 11 mg/kg/day in 10 mice implanted with P388 leukemia cell line
# Mus musculus [48] = test: Percent increase in life span at dose 11 mg/kg/day in 10 mice implanted with P388 leukemia cell line; in short: as §1
# Mus musculus [49] = test: Number of survivors on 60th day at dose 8 mg/kg/day in 10 mice implanted with P388 leukemia cell line; in short: as §1
# Mus musculus [50] = test: Number of survivors of DBA2 mice on 30th day after inoculation with L1210 leukemia cell line intravenously at a dose of 10 mg/kg/day; 0/10; conditions: route intravenous
# Mus musculus [51] = test: Number of survivors on 30th day at dose 6 mg/kg/day in 10 mice implanted with P388 leukemia cell line
# Mus musculus [52] = test: Number of survivors of DBA2 mice on 30th day after inoculation with L1210 leukemia cell line intravenously at a dose of 9 mg/kg/day; 0/10; conditions: route intravenous
# Mus musculus [53] = test: Number of survivors of DBA2 mice on 60th day after inoculation with L1210 leukemia cell line intravenously at a dose of 10 mg/kg/day; 0/10; conditions: route intravenous
# Mus musculus [54] = test: Percent increase in life span at dose 6 mg/kg/day in 10 mice implanted with P388 leukemia cell line; in short: as §1
# Mus musculus [55] = test: Number of survivors of DBA2 mice on 60th day after inoculation with L1210 leukemia cell line intravenously at a dose of 9 mg/kg/day; 0/10; conditions: route intravenous
# In short: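 Female DBA₂ mice received 10⁴ L1210 cells iv on day 0. Compounds were given iv as sulfate salts in physiological saline, as a single dose on day 1 (mg/kg per day). Groups were 10 mice. Survivors were counted on day 60. Cells were maintained by ip passage in DBA₂ mice.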
# Mus musculus [56] = test: Percent increase in life span of DBA2 mice after inoculation with L1210 leukemia intravenously at a dose of 10 mg/lg per day
smiles,measurement,setting,value
CCOC(=O)[C@@H](NC(=O)[C@@]1(O)[C@H](O)[C@]2(CC)C=CCN3CC[C@@]4(c5cc([C@@]6(C(=O)OC)C[C@H]7C[N@](CCc8c6[nH]c6ccccc86)C[C@](O)(CC)C7)c(OC)cc5N(C)[C@@]14C)[C@@H]32)C(C)C,Survivors,Mus musculus [1],0
same,Survivors,Mus musculus [2],0
same,ILS at 5 mg/kg/day,Mus musculus [3],17.2%
same,Survivors,Mus musculus [4],2
same,Survivors,Mus musculus [5],2
same,ILS at 14 mg/kg/day,Mus musculus [6],108%
same,Survivors,Mus musculus [7],0
same,ILS at 15 mg/kg/day,Mus musculus [8],67%
same,Survivors,Mus musculus [9],1
same,Survivors,Mus musculus [10],0
same,ILS at 10 mg/kg/day,Mus musculus [11],53.4%
same,Survivors,Mus musculus [12],1
same,ILS at 7 mg/kg/day,Mus musculus [13],40%
same,ILS at 12.5 mg/kg/day,Mus musculus [14],82.6%
same,Survivors,Mus musculus [15],0
same,Survivors,Mus musculus [16],0
same,ILS at 4 mg/kg/day,Mus musculus [17],13.5%
same,ILS at 17.5 mg/kg/day,Mus musculus [18],22.2%
same,Survivors,Mus musculus [19],0
same,Survivors,Mus musculus [20],3
same,Survivors,Mus musculus [21],0
same,Survivors,Mus musculus [22],2
same,Survivors,Mus musculus [23],0
same,Survivors,Mus musculus [24],0
same,Survivors,Mus musculus [25],0
same,Survivors,Mus musculus [26],0
CCOC(=O)[C@H](Cc1ccc(O)cc1)NC(=O)[C@@]1(O)[C@H](O)[C@]2(CC)C=CCN3CC[C@@]4(c5cc([C@@]6(C(=O)OC)C[C@H]7C[N@](CCc8c6[nH]c6ccccc86)C[C@](O)(CC)C7)c(OC)cc5N(C)[C@@]14C)[C@@H]32,Survivors,Mus musculus [27],1
same,Survivors,Mus musculus [28],0
same,Survivors,Mus musculus [29],2
same,ILS at 60 mg/kg/day,Mus musculus [30],49.5%
same,ILS at 40 mg/kg/day,Mus musculus [31],53.3%
same,Survivors,Mus musculus [32],3
same,Survivors,Mus musculus [33],0
same,Survivors,Mus musculus [34],1
same,ILS at 20 mg/kg/day,Mus musculus [35],29.9%
same,ILS at 70 mg/kg/day,Mus musculus [36],49.5%
same,Survivors,Mus musculus [37],1
same,Survivors,Mus musculus [38],0
same,Survivors,Mus musculus [39],0
same,Survivors,Mus musculus [40],0
same,ILS at 50 mg/kg/day,Mus musculus [41],49.5%
CCOC(=O)C(CC(C)C)NC(=O)[C@@]1(O)[C@H](O)[C@]2(CC)C=CCN3CC[C@@]4(c5cc([C@@]6(C(=O)OC)C[C@H]7CN(CCc8c6[nH]c6ccccc86)C[C@](O)(CC)C7)c(OC)cc5N(C)[C@@]14C)[C@@H]32 (stereo not given in full),ILS at 8 mg/kg/day,Mus musculus [42],46.5%
same,Survivors,Mus musculus [1],7
same,ILS,Mus musculus [43],27%
same,Survivors,Mus musculus [2],0
same,Survivors,Mus musculus [44],2
same,Survivors,Mus musculus [45],3
same,Survivors,Mus musculus [4],2
same,Survivors,Mus musculus [46],0
same,Survivors,Mus musculus [47],0
same,ILS at 11 mg/kg/day,Mus musculus [48],155%
same,ILS at 14 mg/kg/day,Mus musculus [6],30%
same,Survivors,Mus musculus [49],1
same,ILS at 10 mg/kg/day,Mus musculus [11],> 146%
same,ILS at 12.5 mg/kg/day,Mus musculus [14],> 146%
same,Survivors,Mus musculus [50],0
same,Survivors,Mus musculus [16],2
same,Survivors,Mus musculus [51],0
same,Survivors,Mus musculus [52],0
same,Survivors,Mus musculus [53],0
same,ILS at 6 mg/kg/day,Mus musculus [54],26.7%
same,Survivors,Mus musculus [22],6
same,Survivors,Mus musculus [55],0
same,Survivors,Mus musculus [26],1
same,ILS,Mus musculus [56],29.4%
